Assay outcomes from PubChem.
UPR CHOP act – activators of apoptotic arm of unfolded protein response (CHOP); CHO-CHOP luciferase reporter, UPR activation, luminescence; percent of tunicamycin response over DMSO baseline; activation, % at 10 µM; 0.34% of 330,000 active; AID 449763;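 active means at 10 µM dose, activation of 40% or more, normalized to positive control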
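Assay system: CHO cells with stable CHOP pathway luciferase reporter; Buffer or medium: F12 plus 10% serum; Times: 16-18 h cell attachment, then 6 h compound exposure, 37 °C; Signal: luciferase luminescence; Read-out basis: percent activation relative to tunicamycin control; Control set: tunicamycin high control, DMSO low control.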
B2AR ag – agonists of human beta-2 adrenergic receptor inducing internalization; P07550; Am2.2-beta2AR cells, FAP receptor internalization, flow cytometry; response, % (no concentration beside the values); 0.43% of 340,000 active; AID 504454;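 active means response above a set limit, near 3 SD of response in nonfluorescent compounds, cut at about 42% in these data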
Target sequence (P07550 whole entry, looked up): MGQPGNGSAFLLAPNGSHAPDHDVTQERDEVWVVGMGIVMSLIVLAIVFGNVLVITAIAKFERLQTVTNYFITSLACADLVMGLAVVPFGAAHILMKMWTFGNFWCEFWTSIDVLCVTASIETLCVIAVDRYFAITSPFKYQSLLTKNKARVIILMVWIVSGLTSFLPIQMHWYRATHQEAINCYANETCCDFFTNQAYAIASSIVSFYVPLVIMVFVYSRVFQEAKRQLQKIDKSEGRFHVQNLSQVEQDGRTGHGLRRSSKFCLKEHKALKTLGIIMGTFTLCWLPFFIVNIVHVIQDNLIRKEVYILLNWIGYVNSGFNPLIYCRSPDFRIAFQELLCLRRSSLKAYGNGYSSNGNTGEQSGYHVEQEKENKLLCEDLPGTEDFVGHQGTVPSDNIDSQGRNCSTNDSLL
T cell modulator – T cell immune modulators affecting CD8 T cell-vesicle binding; AID 2052; response (vesicle binding), % at 7 µM; 2C CD8+ T cell-vesicle binding, flow cytometry; hits give low values; 0.068% of 330,000 active;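 active means response, share of CD8 T cells binding vesicles, and their 90th percentile fluorescence all below set limits, cut at about 80% in these data, passing the limit was not always enough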;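 further: values below 100% mean blocked vesicle binding to the CD8+ T cells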
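Benchmarks: naked versus QL9-loaded vesicles / Assay system: purified 2C TCR transgenic mouse naive CD8+ T cells / Technique: high-throughput flow cytometry with anti-B7-1 and anti-CD8 staining / Timing: Cell–vesicle co-incubation 1.5 h at 37 °C, staining 20 min on ice / Read-out: percent CD8+ FL2 mean versus row control / Probe or stimulus: QL9-loaded Drosophila micro-vesicles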
UPR XBP1 act – activators of adaptive arm of unfolded protein response (XBP1). CHO-XBP1 luciferase reporter, IRE1-XBP1 UPR activation, luminescence; percent of tunicamycin response, DMSO as zero. activation, % at 20 µM. 0.33% of 330,000 active;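 active means versus positive control, 20 µM dose yields 30% or more activation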
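Assay system: IRE1-XBP1 luciferase reporter CHO line. Input: 1000 cells/well. Buffer or medium: F12 with 10% serum. Doses: 20 µM, 1% DMSO. Times: overnight seeding at 37 °C, 6 h compound treatment at 37 °C. Technique: Steady-Glo luciferase glow luminescence, 10 min after reagent addition.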
UPR XBP1 confirm – confirmation of adaptive unfolded protein response (XBP1) activators; shares compounds with UPR XBP1 act; 63% of 1,000 active; AID 485299; CHO-XBP1 IRE1-XBP1 luciferase reporter, luminescence; activation, % at 20 µM;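 active means reporter signal at least 30% of the positive control's activation in two or more of four replicate wells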
Numbers stand for hits; . = inactive; / = no result given. Hits are enriched below; roughly 1% of the tested compounds scored in any of these assays.

SMILES	UPR CHOP act	B2AR ag	T cell modulator	UPR XBP1 act	UPR XBP1 confirm
CC1=C(C(=O)OCc2ccccc2)C(c2ccc([N+](=O)[O-])cc2)NC(=O)N1CCCC(=O)O (stereo unspecified)	.	.	.	53	.
C[C@H]1[C@H](C)CC[C@]2(C(=O)O)CC[C@]3(C)C(=CC[C@@H]4[C@@]5(C)C[C@@H](O)[C@H](O)C(C)(C)[C@@H]5CC[C@]43C)[C@H]12	.	.	.	103	124
CCN(CC)c1ccc2cc(-c3nc4ccccc4[nH]3)c(=O)oc2c1	.	.	.	45	.
CCCOC(=O)c1cccc(Nc2nc(-c3cccnc3)nc3ccccc23)c1	.	.	.	32	58
CC(CN1CCCCC1)OC(=O)c1ccc(Cl)cc1 (stereo unspecified)	.	.	.	35	.
CNc1nc(-c2ccccc2)nc(-c2ccc(OC)cc2)c1C#N	.	.	.	.	/
CC(C)Nc1nnc(SC(C)C(=O)Nc2ccc(N3CCOCC3)cc2)s1 (stereo unspecified)	.	.	.	.	/
NS(=O)(=O)c1ccc(N/N=C/c2cn(-c3ccccc3)nc2-c2cccs2)c([N+](=O)[O-])c1	.	.	.	57	62
O=C(O)CCCCCn1c(SCc2cc(=O)n3cc(Cl)ccc3n2)nc2ccsc2c1=O	.	.	.	.	/
COc1ccccc1CO/N=C/NC(=O)c1c(OC)ccnc1Oc1ccc(F)cc1	.	.	.	.	/
CCc1cccc(C)c1NC(=O)Nc1ccc2c(c1)OCO2	.	.	.	.	/
COc1ccc(C(=O)Nc2cccc(/C=C/c3nc4ccccc4c(=O)[nH]3)c2)cc1	.	.	.	52	69
O=C(CCc1c[nH]c2ccccc12)NN1C(=O)NC2(CCCCC2)C1=O	.	.	.	.	/
COc1ccc(-c2sc3ccccc3c2-c2ccc(OCCN(C)C)cc2)cc1	.	.	.	44	58
Cc1nn(Cc2ccccc2)c(C)c1NC(=O)CSc1nc(C2CC2)nc2c1cnn2-c1ccccc1	.	.	.	202	333
COc1ccc(CCN(C)CC(=O)Nc2ccc(F)c(Cl)c2)cc1OC	.	.	.	.	/
Cc1ccc(N=Cc2c(O)n(-c3ccc4c(c3)OCO4)c(=O)c3ccccc23)cc1	.	.	.	35	27
C[C@@H]1CC[C@]2(C(=O)O)CC[C@]3(C)C(=CCC4[C@]56CC[C@@](O)(OC5)C(C)(C)C6CC[C@]43C)C2[C@H]1C (stereo partly specified)	.	.	.	.	/
CCN1CCN(Cc2ccc(NC(=O)c3cc(NC(=O)C(=O)c4c[nH]c5ccccc45)cc(OC)c3)cc2C(F)(F)F)CC1	.	.	.	.	/
CCOC(=O)c1c(CSC(=N)N)n(C)c2cc(Br)c(OC(C)=O)cc12	.	.	.	.	/
COc1ccc(C=NNC(=S)NC23CC4CC(CC(C4)C2)C3)cc1OC	/	.	/	/	/
COc1ccc(N2CCN(Cc3nc(N)nc(Nc4ccc(C)c(Cl)c4)n3)CC2)cc1	.	.	.	33	62
Cc1cc(C)nc(SCC(=O)N2CCCCC2)n1	.	.	.	.	/
COC(=O)c1cc(S(=O)(=O)NCCc2sccc2C)c[nH]1	.	.	.	.	/
COc1cccc(C(=O)Oc2cc3c4c(c2)C(C)=CC(C)(C)N4C(=O)C3=O)c1	.	.	.	50	253
SMILES	UPR CHOP act	B2AR ag	T cell modulator	UPR XBP1 act	UPR XBP1 confirm
COc1cc(/C=C/c2ccc3cccc(O)c3n2)ccc1O	.	.	.	60	36
O=c1c2ccccc2nc(CSc2nnnn2-c2ccccc2)n1-c1ccccc1Cl	.	.	.	52	.
CCCCC1CCC(C(=O)N(CC(C)C)c2c(N)n(CCCC)c(=O)[nH]c2=O)CC1 (stereo unspecified)	.	.	.	39	38
CC1CCc2c(sc(NC(=O)CCc3nc4ccccc4c(=O)[nH]3)c2C#N)C1 (stereo unspecified)	.	.	.	169	198
CCCN1CCN(C(=S)Nc2ccc3nc(N4CCN(CC)CC4)cc(C)c3c2)CC1	.	.	.	.	/
FC(F)(F)c1cc(CCN2CCNC[C@@H]2Cc2ccccc2)cc(C(F)(F)F)c1	.	.	.	37	.
C=CCN1c2ccccc2[C@]23C[C@@H](C(=O)OC)N(C(=O)NC4CCCC4)C2=NC(C(=O)OC)=C(C(=O)OC)[C@H]13	.	.	.	.	/
C[C@H]1[C@H](C)CC[C@]2(C(=O)O)CC[C@]3(C)C(=CC[C@@H]4[C@@]5(C)CC[C@H](O)C(C)(C)[C@@H]5CC[C@]43C)[C@H]12	.	.	.	39	.
N#Cc1cnn2c1nc(N1CCCCC1)c1ccccc12	.	.	.	47	41
COC(=O)c1ccc(Nc2cc(C)nc3ncnn23)cc1	.	.	.	.	/
CN1C(=O)/C(=N\OC(=O)c2cccc3ccccc23)c2ccccc21	.	.	.	43	.
COc1ccccc1/C=N/Nc1cc(C)nc(N2CCOCC2)n1	.	.	.	.	/
CC(C)(C)c1ccc(C(=O)Nc2ccc(O)c3c(=O)cc(-c4cccc(Cl)c4)oc23)cc1	.	.	.	55	52
Cc1cc(C(=O)N/N=C/c2ccc(-c3cccc(Br)c3)o2)n[nH]1	.	.	.	32	.
COC(=O)c1ccc(CSc2nc3ccccc3c(=O)n2-c2ccccc2)o1	.	.	.	35	.
CCOC(=O)Cn1c(C)[n+](C)c2cc(Cl)c(Cl)cc21	.	.	.	.	/
O=C(O)c1ccc(-n2ccnc2)c([N+](=O)[O-])c1	.	.	.	.	/
O=[N+]([O-])c1ccc(-c2nn(-c3ccccc3)cc2/C=N/n2c(-c3cccs3)n[nH]c2=S)cc1	.	.	.	41	.
COc1ccc(-n2c(SCC(=O)Nc3sc4c(c3C#N)CCCC4)nnc2-c2ccccc2OC)cc1	.	.	.	.	/
Cc1ccn(CCC(=O)N2CCCC(CCC(=O)N3CCN(c4ccccn4)CC3)C2)n1 (stereo unspecified)	.	.	.	.	/
Cc1ccc(Nc2nc(N)nc(CN3CCN(c4ccccc4)CC3)n2)cc1Cl	.	.	.	.	/
Cc1cc(C)cc(OC(C)C(=O)Nc2ccccc2C(=O)NCc2cccnc2)c1 (stereo unspecified)	.	.	.	.	/
O=C(Nc1cccc(Cl)c1)c1ccc(NC2=NC3CS(=O)(=O)CC3S2)cc1 (stereo unspecified)	.	.	.	.	/
O=Cc1ccc(OCc2nnc(-c3ccccc3Br)o2)cc1	.	.	.	.	/
Cc1ccc(/C=C/C(=O)c2cc(Br)ccc2OC(=O)c2ccco2)cc1	.	.	.	54	108
CC(=O)c1c(-c2ccc(C)cc2)nc2c3ccccc3ccn12	.	.	.	.	/
CCCCCC1CCC(c2ccc(/C(N)=N/O)cc2)CC1 (stereo unspecified)	.	.	.	32	.
COc1ccccc1OCC(=O)Sc1ccc(C)cc1	.	.	.	34	.
